Laboratory results reported in ChEMBL document CHEMBL5705905, “Pharmacological targeting of kinases MST1 and MST2 augments tissue repair and regeneration” (Sci Transl Med, 2016).
Calls of active or inactive are those of the source. No cut-off for these calls is given here.

Legend:
[1] = molecular target: T1, Serine/threonine-protein kinase 3 (Homo sapiens, UniProt Q13188); experiment: Inhibition of recombinant His-tagged full-length MST2 (unknown origin) expressing in Escherichia coli assessed as MOB1a phosphorylation level incubated for 30 min in the presence of 30 uM ATP by immunoblot analysis
T1 sequence (Q13188 whole entry): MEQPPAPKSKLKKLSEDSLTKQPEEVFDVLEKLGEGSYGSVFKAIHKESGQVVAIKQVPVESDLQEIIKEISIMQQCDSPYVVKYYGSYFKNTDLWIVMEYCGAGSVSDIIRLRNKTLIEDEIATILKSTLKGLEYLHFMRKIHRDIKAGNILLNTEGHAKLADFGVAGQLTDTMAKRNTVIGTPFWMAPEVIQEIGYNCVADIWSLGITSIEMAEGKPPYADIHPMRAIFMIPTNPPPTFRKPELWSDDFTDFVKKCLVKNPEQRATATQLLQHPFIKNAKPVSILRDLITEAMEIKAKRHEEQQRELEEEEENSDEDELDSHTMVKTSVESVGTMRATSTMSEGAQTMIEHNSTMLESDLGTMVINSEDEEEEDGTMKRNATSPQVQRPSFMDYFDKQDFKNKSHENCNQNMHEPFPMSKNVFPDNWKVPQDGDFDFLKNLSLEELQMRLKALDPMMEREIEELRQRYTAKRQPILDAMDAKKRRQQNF

[2] = molecular target: T1, Serine/threonine-protein kinase 3; experiment: Inhibition of recombinant His-tagged full-length MST2 (unknown origin) expressing in Escherichia coli assessed as MOB1a phosphorylation level incubated for 30 min in the presence of 100 uM ATP by immunoblot analysis
[3] = molecular target: AP2-associated protein kinase 1 (Homo sapiens) (UniProt Q2M2I8); experiment: Inhibition of AAK1 (unknown origin) assessed as remaining activity at 1 uM by Kinome scan method relative to control
AP2-associated protein kinase 1 (Homo sapiens), sequence (Q2M2I8 whole entry, looked up): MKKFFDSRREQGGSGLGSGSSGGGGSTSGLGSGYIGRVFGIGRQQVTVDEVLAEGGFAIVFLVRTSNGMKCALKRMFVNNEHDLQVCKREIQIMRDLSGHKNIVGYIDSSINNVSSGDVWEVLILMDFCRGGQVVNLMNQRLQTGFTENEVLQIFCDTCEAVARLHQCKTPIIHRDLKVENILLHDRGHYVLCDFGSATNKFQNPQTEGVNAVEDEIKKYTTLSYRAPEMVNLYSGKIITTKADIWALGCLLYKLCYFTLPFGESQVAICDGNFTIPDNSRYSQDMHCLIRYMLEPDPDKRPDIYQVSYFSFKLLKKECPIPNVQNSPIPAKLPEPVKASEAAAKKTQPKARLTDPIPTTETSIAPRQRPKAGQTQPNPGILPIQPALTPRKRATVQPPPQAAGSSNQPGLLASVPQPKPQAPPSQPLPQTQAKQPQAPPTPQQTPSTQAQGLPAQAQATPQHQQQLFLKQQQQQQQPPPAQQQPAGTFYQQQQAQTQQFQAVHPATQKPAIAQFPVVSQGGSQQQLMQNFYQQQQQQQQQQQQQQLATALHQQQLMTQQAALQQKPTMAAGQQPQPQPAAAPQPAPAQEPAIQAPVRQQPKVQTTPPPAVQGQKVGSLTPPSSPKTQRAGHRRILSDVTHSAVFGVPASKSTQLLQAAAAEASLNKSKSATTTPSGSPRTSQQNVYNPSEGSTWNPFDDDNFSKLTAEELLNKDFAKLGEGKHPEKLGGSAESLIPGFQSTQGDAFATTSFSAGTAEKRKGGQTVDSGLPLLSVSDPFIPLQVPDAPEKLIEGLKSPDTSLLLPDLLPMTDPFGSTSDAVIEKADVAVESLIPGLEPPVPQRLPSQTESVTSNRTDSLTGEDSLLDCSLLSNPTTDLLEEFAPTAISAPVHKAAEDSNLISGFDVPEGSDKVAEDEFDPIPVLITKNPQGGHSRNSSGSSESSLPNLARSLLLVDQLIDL
Summary of the method: (§1)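 Active-site-dependent competition-binding (KINOMEscan) panel of 468 kinases, test compound at 1 μM (from a 10 mM DMSO stock). Read-out is ctrl% = (test signal − positive control signal)/(negative control signal − positive control signal) × 100. DMSO is the negative control (100%) and a control compound is the positive control (0%). Lower ctrl% means tighter binding.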

[4] = tested on: Tyrosine-protein kinase ABL1 (Homo sapiens), P00519 [F317L]; experiment: Inhibition of ABL1 F317L mutant (unknown origin) assessed as remaining activity at 1 uM by Kinome scan method relative to control; summary of the method: as §1
Tyrosine-protein kinase ABL1 (Homo sapiens), P00519 [F317L], sequence (P00519 whole entry F317L): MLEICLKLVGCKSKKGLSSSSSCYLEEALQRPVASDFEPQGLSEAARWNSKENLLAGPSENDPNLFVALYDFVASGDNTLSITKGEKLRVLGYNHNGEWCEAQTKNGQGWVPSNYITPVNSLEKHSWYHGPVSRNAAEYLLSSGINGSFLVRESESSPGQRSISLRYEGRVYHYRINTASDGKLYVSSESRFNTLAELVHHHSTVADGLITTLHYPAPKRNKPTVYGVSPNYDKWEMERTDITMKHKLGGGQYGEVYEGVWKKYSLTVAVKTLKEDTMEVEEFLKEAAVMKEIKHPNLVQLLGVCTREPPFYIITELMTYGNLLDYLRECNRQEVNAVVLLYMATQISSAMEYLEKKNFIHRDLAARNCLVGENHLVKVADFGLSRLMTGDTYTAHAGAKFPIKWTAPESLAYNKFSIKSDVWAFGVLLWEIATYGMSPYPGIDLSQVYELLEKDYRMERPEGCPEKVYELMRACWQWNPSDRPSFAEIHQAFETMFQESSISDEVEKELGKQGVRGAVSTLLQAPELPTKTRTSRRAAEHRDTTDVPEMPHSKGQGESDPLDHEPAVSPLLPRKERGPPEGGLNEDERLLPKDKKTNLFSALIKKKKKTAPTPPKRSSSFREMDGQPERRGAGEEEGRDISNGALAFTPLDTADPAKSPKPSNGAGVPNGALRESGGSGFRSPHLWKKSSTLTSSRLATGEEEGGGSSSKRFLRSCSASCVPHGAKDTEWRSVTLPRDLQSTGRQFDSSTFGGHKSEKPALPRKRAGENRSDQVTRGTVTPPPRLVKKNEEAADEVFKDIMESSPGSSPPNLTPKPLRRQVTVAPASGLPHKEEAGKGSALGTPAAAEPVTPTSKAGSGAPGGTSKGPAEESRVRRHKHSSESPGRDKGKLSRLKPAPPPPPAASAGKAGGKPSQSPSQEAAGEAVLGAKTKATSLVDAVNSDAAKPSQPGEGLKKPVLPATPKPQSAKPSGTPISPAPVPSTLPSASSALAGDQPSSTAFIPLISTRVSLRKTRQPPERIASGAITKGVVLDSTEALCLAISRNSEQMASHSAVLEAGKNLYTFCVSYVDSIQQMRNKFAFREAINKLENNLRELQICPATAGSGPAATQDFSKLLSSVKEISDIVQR

[5] = molecular target: Tyrosine-protein kinase ABL1 (Homo sapiens) (UniProt P00519); experiment: Inhibition of phosphorylated ABL1 (unknown origin) assessed as remaining activity at 1 uM by Kinome scan method relative to control
Tyrosine-protein kinase ABL1 (Homo sapiens), sequence (P00519 whole entry): as the sequence (P00519 whole entry F317L) above, with L317F counted along it

[6] = molecular target: Atypical kinase COQ8A, mitochondrial (Homo sapiens) (UniProt Q8NI60); experiment: Inhibition of ADCK3 (unknown origin) assessed as remaining activity at 1 uM by Kinome scan method relative to control; summary of the method: as §1
[7] = molecular target: Calcium/calmodulin-dependent protein kinase kinase 1 (Homo sapiens) (UniProt Q8N5S9); experiment: Inhibition of CAMKK1 (unknown origin) assessed as remaining activity at 1 uM by Kinome scan method relative to control
Summary of the method: (§2)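 Active-site-dependent competition-binding profiling (KINOMEscan) at 1 μM against a 468-kinase panel; compound supplied from a 10 mM DMSO stock. Read-out is ctrl% = (test signal − positive control signal)/(negative control signal − positive control signal) × 100. DMSO is the negative control (100%) and a control compound the positive control (0%). Lower ctrl% means tighter binding.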

[8] = molecular target: Tyrosine-protein kinase CSK (Homo sapiens) (UniProt P41240); experiment: Inhibition of CSK (unknown origin) assessed as remaining activity at 1 uM by Kinome scan method relative to control; summary of the method: as §2
[9] = molecular target: Epidermal growth factor receptor (Homo sapiens) (UniProt P00533); experiment: Inhibition of EGFR (unknown origin) assessed as remaining activity at 1 uM by Kinome scan method relative to control
[10] = molecular target: Receptor tyrosine-protein kinase erbB-3 (Homo sapiens) (UniProt P21860); experiment: Inhibition of ERBB3 (unknown origin) assessed as remaining activity at 1 uM by Kinome scan method relative to control
Receptor tyrosine-protein kinase erbB-3 (Homo sapiens), sequence (P21860 whole entry): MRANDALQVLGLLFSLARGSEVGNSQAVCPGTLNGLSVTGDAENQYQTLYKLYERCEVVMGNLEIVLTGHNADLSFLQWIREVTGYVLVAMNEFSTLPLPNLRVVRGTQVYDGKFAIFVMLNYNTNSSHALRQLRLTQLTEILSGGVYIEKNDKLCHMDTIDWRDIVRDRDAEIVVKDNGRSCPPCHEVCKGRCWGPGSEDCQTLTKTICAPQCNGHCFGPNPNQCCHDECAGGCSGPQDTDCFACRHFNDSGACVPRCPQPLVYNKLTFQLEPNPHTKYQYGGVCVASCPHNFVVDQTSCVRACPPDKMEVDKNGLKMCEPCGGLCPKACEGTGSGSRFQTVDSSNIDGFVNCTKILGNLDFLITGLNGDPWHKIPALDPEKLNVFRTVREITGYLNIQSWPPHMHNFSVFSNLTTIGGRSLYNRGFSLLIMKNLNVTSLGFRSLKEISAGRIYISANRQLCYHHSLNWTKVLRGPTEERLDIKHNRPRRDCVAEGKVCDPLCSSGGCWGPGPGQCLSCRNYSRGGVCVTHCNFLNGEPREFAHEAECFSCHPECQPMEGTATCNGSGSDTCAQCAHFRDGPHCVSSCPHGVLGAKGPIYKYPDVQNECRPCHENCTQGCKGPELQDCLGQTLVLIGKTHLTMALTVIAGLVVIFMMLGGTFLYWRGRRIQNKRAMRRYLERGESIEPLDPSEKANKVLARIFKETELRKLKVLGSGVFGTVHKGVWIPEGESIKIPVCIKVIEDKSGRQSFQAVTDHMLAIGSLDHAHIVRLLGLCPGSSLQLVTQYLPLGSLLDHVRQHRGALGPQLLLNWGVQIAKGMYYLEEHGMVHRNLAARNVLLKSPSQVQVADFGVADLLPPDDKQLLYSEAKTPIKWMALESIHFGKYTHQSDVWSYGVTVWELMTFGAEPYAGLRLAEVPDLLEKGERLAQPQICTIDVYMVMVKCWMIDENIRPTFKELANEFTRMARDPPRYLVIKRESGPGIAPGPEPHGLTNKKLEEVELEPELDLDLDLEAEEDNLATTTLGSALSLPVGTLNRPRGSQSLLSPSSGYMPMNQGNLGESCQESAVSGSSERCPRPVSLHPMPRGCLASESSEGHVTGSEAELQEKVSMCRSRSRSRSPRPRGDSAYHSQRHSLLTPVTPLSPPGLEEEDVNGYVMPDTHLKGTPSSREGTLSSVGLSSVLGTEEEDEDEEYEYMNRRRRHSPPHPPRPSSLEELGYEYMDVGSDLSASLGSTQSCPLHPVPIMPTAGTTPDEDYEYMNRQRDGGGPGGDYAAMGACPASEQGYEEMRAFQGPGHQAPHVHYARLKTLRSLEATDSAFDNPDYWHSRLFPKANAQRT

[11] = molecular target: Hormonally up-regulated neu tumor-associated kinase (Homo sapiens) (UniProt P57058); experiment: Inhibition of HUNK (unknown origin) assessed as remaining activity at 1 uM by Kinome scan method relative to control
Hormonally up-regulated neu tumor-associated kinase (Homo sapiens), sequence (P57058 whole entry): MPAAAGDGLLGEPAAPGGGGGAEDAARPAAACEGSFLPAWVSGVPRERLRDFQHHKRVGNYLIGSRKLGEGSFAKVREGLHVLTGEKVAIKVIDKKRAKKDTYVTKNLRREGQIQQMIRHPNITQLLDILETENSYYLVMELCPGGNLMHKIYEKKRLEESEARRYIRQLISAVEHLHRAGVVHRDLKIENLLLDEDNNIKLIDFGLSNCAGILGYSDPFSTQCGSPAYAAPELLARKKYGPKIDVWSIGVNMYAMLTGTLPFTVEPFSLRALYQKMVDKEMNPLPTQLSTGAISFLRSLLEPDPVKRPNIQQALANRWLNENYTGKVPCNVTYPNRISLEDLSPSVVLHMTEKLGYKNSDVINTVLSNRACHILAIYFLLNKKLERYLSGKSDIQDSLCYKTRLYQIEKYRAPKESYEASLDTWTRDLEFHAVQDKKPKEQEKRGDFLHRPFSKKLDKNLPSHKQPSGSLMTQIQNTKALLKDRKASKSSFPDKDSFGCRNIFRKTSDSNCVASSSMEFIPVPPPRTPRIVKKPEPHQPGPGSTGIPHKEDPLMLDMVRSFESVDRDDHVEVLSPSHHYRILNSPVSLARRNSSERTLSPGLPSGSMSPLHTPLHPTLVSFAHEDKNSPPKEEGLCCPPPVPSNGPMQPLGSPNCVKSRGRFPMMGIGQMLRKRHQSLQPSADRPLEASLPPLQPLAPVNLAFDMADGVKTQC

[12] = molecular target: Myosin light chain kinase 2, skeletal/cardiac muscle (Homo sapiens) (UniProt Q9H1R3); experiment: Inhibition of MYLK2 (unknown origin) assessed as remaining activity at 1 uM by Kinome scan method relative to control
[13] = molecular target: Serine/threonine-protein kinase Nek11 (Homo sapiens) (UniProt Q8NG66); experiment: Inhibition of NEK11 (unknown origin) assessed as remaining activity at 1 uM by Kinome scan method relative to control
[14] = molecular target: Serine/threonine-protein kinase D3 (Homo sapiens) (UniProt O94806); experiment: Inhibition of PRKD3 (unknown origin) assessed as remaining activity at 1 uM by Kinome scan method relative to control
[15] = molecular target: Serine/threonine-protein kinase SIK1 (Homo sapiens) (UniProt P57059); experiment: Inhibition of SIK (unknown origin) assessed as remaining activity at 1 uM by Kinome scan method relative to control
Serine/threonine-protein kinase SIK1 (Homo sapiens), sequence (P57059 whole entry): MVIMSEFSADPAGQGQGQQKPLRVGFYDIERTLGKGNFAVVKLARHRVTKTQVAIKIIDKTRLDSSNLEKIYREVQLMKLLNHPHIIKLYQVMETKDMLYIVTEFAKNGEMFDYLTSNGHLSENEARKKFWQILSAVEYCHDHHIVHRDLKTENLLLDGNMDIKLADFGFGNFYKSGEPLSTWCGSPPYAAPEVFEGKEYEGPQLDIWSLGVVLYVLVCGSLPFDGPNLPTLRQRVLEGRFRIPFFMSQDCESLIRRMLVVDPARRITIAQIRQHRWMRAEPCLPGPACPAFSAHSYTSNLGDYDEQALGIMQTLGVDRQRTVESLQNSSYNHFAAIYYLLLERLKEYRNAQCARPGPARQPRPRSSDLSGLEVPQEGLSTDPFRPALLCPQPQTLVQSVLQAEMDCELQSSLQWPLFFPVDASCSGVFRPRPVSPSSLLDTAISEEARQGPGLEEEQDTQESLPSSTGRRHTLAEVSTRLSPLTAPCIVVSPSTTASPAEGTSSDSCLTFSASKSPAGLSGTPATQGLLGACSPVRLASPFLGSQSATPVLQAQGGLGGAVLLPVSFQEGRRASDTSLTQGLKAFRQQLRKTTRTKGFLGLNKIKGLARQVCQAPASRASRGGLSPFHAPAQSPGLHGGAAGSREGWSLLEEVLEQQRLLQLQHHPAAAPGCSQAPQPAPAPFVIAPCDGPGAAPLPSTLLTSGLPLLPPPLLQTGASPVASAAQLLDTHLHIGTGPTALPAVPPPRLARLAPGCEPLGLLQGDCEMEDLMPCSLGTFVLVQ

[16] = molecular target: Serine/threonine-protein kinase 35 (Homo sapiens) (UniProt Q8TDR2); experiment: Inhibition of STK35 (unknown origin) assessed as remaining activity at 1 uM by Kinome scan method relative to control
[17] = molecular target: Tyrosine-protein kinase receptor TYRO3 (Homo sapiens) (UniProt Q06418); experiment: Inhibition of TYRO3 (unknown origin) assessed as remaining activity at 1 uM by Kinome scan method relative to control
[18] = tested on: HepG2; experiment: Inhibition of Flag-tagged MST1 Y101F/D109A mutant (unknown origin) in human HepG2 cells assessed as MOB1 phosphorylation level at 3 uM by immunoblot analysis; assay type: cell-based
[19] = Acute toxicity in wild-type mouse assessed as cell proliferation in kidney at 3 mg/kg,ip administrated daily for 7 days by Ki67 staining; assay type: organism-based; settings: in vivo, 168 h, time 7 day
Summary of the method: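 Wild-type mice received vehicle or 3 mg/kg i.p. daily for 7 days. Ki67 staining of sections from various tissues with quantification of positive cells, n = 6; means ± SD, Student's t test. Daily weights, physical activity and serum chemistry were also monitored.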

[20] = tested on: Mus musculus; experiment: Protection against human hepatocyte transplanted FRG mouse assessed as increase in the ratio of BrdU+/FAH+ cells at 1 mg/kg, ip administrated once a daily for 28 days by H&E staining based immunohistochemical analysis; assay type: functional, organism-based; settings: Liver, time 28.0 day
[21] = Toxicity in DSS-induced mouse assessed as body weight loss at 1 mg/kg, ip administrated daily for over 1 to 21 days; assay type: organism-based; settings: in vivo, time 1-21 day
Summary of the method: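 Colitis was induced with oral DSS on days 1–7, with vehicle or 1 mg/kg i.p. daily, n = 12 per group. Body weight was recorded over days 1–21 as a percentage of day 1; means ± SD, Student's t test per time point.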

[22] = tested on: Mus musculus; experiment: Protection against duct ligation-induced mouse assessed as low level in collagen deposition at 1 mg/kg, ip administration daily for 10 days by Sirius Red staining; assay type: functional, organism-based; settings: Liver, time 10.0 day

Structure (SMILES): CN1C(=O)c2sccc2N(C)c2nc(Nc3ccc(S(N)(=O)=O)cc3)ncc21
- IC50 [1]: 177 nM
- IC50 [2]: 280 nM
- Activity [3]: 100%
- Activity [4]: 32%
- Activity [5]: 13%
- Activity [6]: 92%
- Activity [7]: 80%
- Activity [8]: 100%
- Activity [9]: 100%
- Activity [10]: 98%
- Activity [11]: 84%
- Activity [12]: 92%
- Activity [13]: 100%
- Activity [14]: 65%
- Activity [15]: 100%
- Activity [16]: 100%
- Activity [17]: 100%
- inhibition [18]: Active
- Activity [19]: Non-Toxic
- Activity [20]: Active
- Activity [21]: Toxic
- Activity [22]: Active
